H9c2 TAG inh: inhibitors of triacylglycerol accumulation; H9c2 cells, Nile Red lipid (TAG) fluorescence; cells loaded with 200 µM oleic acid; inhibition, % at 12.5 µM; 230,000 compounds, 0.66% hits;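 active means pattern-corrected inhibition of lipid staining of at least 50% with the nuclear-stain viability signal not falling by more than 50%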;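 further: 0% = DMSO wells and 100% = triacsin C control wells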
SMARCA2 activ: increases SMARCA2 function in MMTV reporter cells; activation, % at 9.1 µM; MG213 cells, MMTV-luciferase reporter, dexamethasone, overnight; AID 652017; 370,000 compounds, 1% hits; in the data active means activation above about 7.8%;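 further: 0% = vehicle wells and 100% = reference activator wells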
Efflux pump mplx: inhibitors of Candida antifungal efflux pumps expressed in yeast; 330,000 compounds, 0.44% hits; S. cerevisiae Candida pump triplex, Nile Red efflux; AID 485275; inhibition, % at 10 µM;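 active means plate passing quality check with inhibition over a set limit, or well fluorescence over plate mean plus 4 SD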;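 further: Nile Red retained in pooled yeast measured as flow cytometry median fluorescence; 0% = buffer negative control and 100% = Enniatin B positive control; higher means more Nile Red kept so more efflux inhibition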
Tb MetRS inh: Trypanosoma brucei MetRS inhibition; purified T. brucei MetRS, ATP depletion, Kinase-Glo luminescence; inhibition, % at 11.9 µM; 360,000 compounds, 0.4% hits;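 active means inhibition above a per-plate cutoff of the control wells' mean inhibition plus 3 SD, cut at about 5.5% in these data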;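 further: 0% = DMSO wells median and 100% = median of wells with control inhibitor compound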
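Dosing: 11.9 µM single point; system: parasite MetRS enzyme; technique: luminescence of leftover ATP; times: 15 min enzyme-compound preincubation, 2 h reaction, 10 min detection, 25 °C; replicates: each compound tested once; read-out basis: percent inhibition relative to median high and low control wells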
AHR activator: activators of human aryl hydrocarbon receptor; P35869; AHR-responsive luciferase reporter cells, luminescence; activation, % at 5 µM; 320,000 compounds, 2.5% hits; AID 2796; in the data active means activation above about 47%;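 further: 0% = vehicle wells and 100% = reference agonist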
Target sequence (P35869 whole entry, looked up): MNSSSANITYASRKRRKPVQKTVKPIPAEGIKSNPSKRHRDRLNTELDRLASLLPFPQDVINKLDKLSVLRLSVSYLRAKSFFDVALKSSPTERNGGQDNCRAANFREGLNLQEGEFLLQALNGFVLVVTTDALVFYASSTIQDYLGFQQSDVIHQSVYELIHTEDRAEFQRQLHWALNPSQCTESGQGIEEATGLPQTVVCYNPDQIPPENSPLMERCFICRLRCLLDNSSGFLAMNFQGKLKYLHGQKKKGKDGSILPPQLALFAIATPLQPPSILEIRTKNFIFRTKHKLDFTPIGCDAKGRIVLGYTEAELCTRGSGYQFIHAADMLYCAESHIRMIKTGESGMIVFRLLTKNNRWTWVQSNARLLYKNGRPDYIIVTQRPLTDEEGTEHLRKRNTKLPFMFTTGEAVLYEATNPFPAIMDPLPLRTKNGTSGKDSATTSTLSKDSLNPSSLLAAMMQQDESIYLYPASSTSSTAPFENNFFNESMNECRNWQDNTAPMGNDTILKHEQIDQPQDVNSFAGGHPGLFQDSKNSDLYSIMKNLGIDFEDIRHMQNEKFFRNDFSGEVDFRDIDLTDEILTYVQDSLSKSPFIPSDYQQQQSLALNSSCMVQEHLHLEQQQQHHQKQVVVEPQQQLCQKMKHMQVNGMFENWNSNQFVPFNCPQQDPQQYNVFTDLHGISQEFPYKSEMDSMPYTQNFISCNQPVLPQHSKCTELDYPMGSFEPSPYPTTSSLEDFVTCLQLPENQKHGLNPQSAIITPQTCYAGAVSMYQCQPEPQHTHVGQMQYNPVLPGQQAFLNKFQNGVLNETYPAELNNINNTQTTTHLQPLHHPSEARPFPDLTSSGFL
Active calls of the source: *; / = no result given. Shown are actives, neighbours in structure and some others; about 4.1% of the full set was active somewhere.

SMILES	H9c2 TAG inh	SMARCA2 activ	Efflux pump mplx	Tb MetRS inh	AHR activator
Cc1ccc2nc(SCC(=O)Nc3ccc(F)cc3F)[nH]c2c1	/	-2.8	-0.1	1.2	71.2*
O=C(N/N=C\c1ccc(-c2ccccc2[N+](=O)[O-])o1)C1COc2ccccc2O1 (centres undefined)	/	-3.8	-0.2	0.1	64.5*
Cc1ccc(-c2nc3c(Cl)cc(Cl)cc3c(=O)n2O)cc1	/	-1.6	0.5	-1.2	65.5*
CC(C)n1cnc2c(N(C)c3ccccc3)nc(N(CCN(C)C)Cc3ccccc3)nc21	51.6*	1.4	0.0	-0.3	2.9
COc1cccc(-c2sc3ccccc3c2-c2ccc(OCCN3CCCCC3)cc2)c1	40.8	/	0.0	-0.3	-1.0
Nc1ccc2nn(-c3cccc4ccccc34)nc2c1	2.5	-2.0	0.1	-0.5	48.0*
FC(F)(F)c1cccc(Cn2ccc3ccc(-c4ccc5ccn(Cc6cccc(C(F)(F)F)c6)c5c4)cc32)c1	/	-0.6	/	/	/
CC(C)OCCCn1c(-c2ccco2)nc2nc3ccccc3nc21	/	7.9*	-0.1	-0.1	10.8
Cc1ccc(/C=N/N2C(=O)c3ccccc3NC2c2ccc(C)cc2)cc1 (centres undefined)	/	2.8	0.1	-0.3	50.5*
Cc1ccc(CSc2ncn(-c3ccccc3)n2)cc1	/	3.1	-0.1	-0.4	-3.4
O=C(/C=C/c1ccccc1O)c1ccc(Cl)cc1	-45.8	3.2	-0.1	-0.3	66.0*
O=[N+]([O-])c1cccc(/C=N/Nc2nc(C(Cl)(Cl)Cl)nc3ccccc23)c1	/	-3.0	-0.3	-0.9	54.1*
Fc1ccc(NC(=S)Nc2cccc3ccccc23)cc1	6.0	6.7	0.0	-0.3	50.3*
COc1ccc(-c2nn(-c3ccccc3)cc2/C=N/Nc2ccc3ccccc3n2)cc1OC	/	-1.6	-21.1	0.3	48.9*
CCC(=O)NC(c1ccc(Cl)cc1Cl)c1ccc2cccnc2c1O (centres undefined)	55.3*	-0.8	0.0	-0.5	-2.1
O=S1(=O)N[C@H](Cc2ccccc2)COc2cccc(F)c21	/	-4.3	/	/	/
Oc1c(Cl)cc(Cl)cc1CNc1ccc(Br)cn1	0.2	3.5	-0.1	-0.6	6.4
COc1ccc2nc(NC(=O)c3ccc([N+](=O)[O-])o3)sc2c1	/	4.0	0.0	-0.2	52.1*
COc1nc(-c2ccccc2)ccc1-c1noc(-c2ccccc2)n1	-11.6	2.6	0.1	-1.3	44.6
COc1cccc(CNc2ccc3c(c2)nc(C)n3C)c1OC	/	1.9	-0.1	-0.6	67.1*
CCCCn1cnc2c(=O)[nH]ccc21	/	-6.3	/	/	/
Cc1nn(-c2ccc(Cl)cc2)c2sc(C(=O)N3CCN(c4ccccn4)CC3)cc12	/	-2.6	-0.1	-0.1	76.8*
CC(=O)Oc1cc2c(cc1Cl)C1(CC(c3ccccc3Cl)O2)CC(C)(C)NC(=S)N1 (centres undefined)	10.1	-2.8	113.5*	3.8	-0.8
Cn1c(N)c(C(=O)N/N=C/c2ccccc2)sc1=S	19.9	-0.6	-0.2	-0.8	100.6*
Nc1ccc(Cl)c(-c2nc3ncccc3o2)c1	-7.4	1.9	0.0	-0.3	0.2
SMILES	H9c2 TAG inh	SMARCA2 activ	Efflux pump mplx	Tb MetRS inh	AHR activator
C=CCNc1nc(-c2sc(NC(=O)CC)nc2C)cs1	33.9	0.1	0.0	0.1	69.6*
O=C1C=C(c2cc(Cl)cc(Cl)c2)C[C@@H](c2ccc3c(c2)OCO3)C1	-17.4	0.6	-0.1	0.3	29.8
Cc1cc(C)n(-c2nc3ccccc3c(=O)n2OCc2ccc(F)cc2)n1	4.5	-0.2	0.0	-1.1	53.8*
COC[C@@H]1CCCN1c1ccc2c(c1)O[C@H]1CCN(C1)S2(=O)=O	/	-2.4	/	/	/
c1ccc(-c2ccc(C3=Nn4c(nnc4-c4ccccc4)SC3)cc2)cc1	/	1.8	/	/	/
CC(C)(C)N(Cc1ccccc1)C(=O)COC(=O)CNS(=O)(=O)c1ccc2ccccc2c1	8.7	-0.1	0.0	-0.2	0.8
Cc1cc(/C=C2\NC(=O)NC2=O)c(C)n1-c1cccnc1	6.4	-1.8	0.0	-0.2	99.8*
O=[N+]([O-])c1ccc(Cl)c(S(=O)(=O)Nc2ccc(-c3ccc(N4CCOCC4)nn3)cc2)c1	5.9	0.6	0.0	-0.4	1.7
Cc1cc(NS(=O)(=O)c2ccc(NC(=O)CSc3nnc(-c4ccccn4)n3Cc3ccco3)cc2)nc(C)n1	/	-4.6	/	/	/
C=CCN1C(=O)[C@@H](CC(=O)N2CCC(c3ccccc3)CC2)[C@]2(C(=O)OC)CCCCC=C12	/	-2.0	/	/	/
COc1ccc(OC)c(-c2csc(NC(=O)C3=COCCO3)n2)c1	5.2	-1.0	-0.1	-0.3	49.8*
COc1ccc(-c2csc(NC(=O)c3c(OC)cccc3OC)n2)cc1	/	-4.5	0.2	0.1	-13.2
COC(=O)[C@]1(CNS(=O)(=O)c2ccc(F)cc2)CC(=O)N(C)[C@@H]1c1ccccc1	/	-1.3	/	/	/
O=C(CSc1nnc(-c2ccncc2)n1-c1ccc(Cl)cc1)c1ccc(Cl)c(Cl)c1	/	-1.4	/	/	/
c1ccc(-c2nc(-c3cccnc3)n[nH]2)cc1	/	3.8	-0.1	/	64.7*
CCCCn1nnnc1SCC(=O)Nc1ccc(N(C)C)cc1	-4.3	-1.4	-0.3	-0.2	70.8*
Cc1ccc(NS(=O)(=O)c2cc(NC(=O)c3ccc4c(c3)NC(=O)CS4)ccc2Cl)c(C)c1	11.1	-2.5	0.2	-0.2	53.9*
CN1C(=S)SC(N(O)C(=O)Nc2ccccc2)C1(C)C (centres undefined)	2.4	-0.5	0.0	-0.3	9.5
Clc1cccc(Cl)c1Cn1ccc(C2CC2)n1	-7.5	7.9*	0.0	-0.9	6.5
Cc1cc(C)c2c(=N)c3ccccc3n(CCCCCCCCn3c4ccccc4c(=N)c4c(C)cc(C)nc43)c2n1	53.1*	-9.6	/	-0.3	/
Cc1ccc(Nc2ncnc3c2oc2ccccc23)cc1	13.1	2.2	-0.1	-0.4	53.6*
Cc1ccc(Cn2cc(COC(=O)NCC(C)C)nn2)cc1	/	-0.7	/	/	/
COc1ccccc1CNC(=O)N1CCC(c2nc3ccc(Cl)cc3[nH]2)CC1	/	-3.8	/	/	/
COc1ccccc1/C=N/NC(=O)c1ccccc1Cl	-9.5	1.4	0.0	-0.5	10.5
COc1ccc(CN2C(=O)[C@@](O)(c3cccn3C)c3cc(F)ccc32)cc1	/	1.1	/	/	/
SMILES	H9c2 TAG inh	SMARCA2 activ	Efflux pump mplx	Tb MetRS inh	AHR activator
Clc1ccc(OCc2cn3ccccc3n2)c2ncccc12	/	3.2	0.0	0.3	48.9*
COc1cc(OC)c2c(=O)c3c(C(=O)O)c(O)ccc3oc2c1	/	-0.5	/	/	/
Cc1cc(N2CCN(CC(C)(C)O)C[C@@H]2C)ccc1N1CCN(Cc2ccccc2)[C@H](C)C1	/	6.2	/	/	/
CCn1c(=O)cc(OCC(=O)Nc2ccccc2C#N)c2ccccc21	12.5	-1.8	-0.4	-0.5	72.5*
O=C(Cn1nnc(-c2ccc(N3CCOCC3)cc2)n1)c1ccccc1	/	-1.8	/	/	/
O=C(CCc1ccccc1-c1ccccc1CCNC(=O)c1ccc(F)c(F)c1)NCc1ccccc1	/	-1.9	/	/	/
COCc1c(C#N)c(NCCc2ccc(F)cc2)nc(C)c1[N+](=O)[O-]	/	0.5	0.0	-0.8	75.5*
COCc1cc(N2CCN(c3ccccc3F)CC2)nc(-c2ccccc2)n1	-5.7	2.0	-0.2	-0.2	-3.8
COc1ccc(-c2nn(-c3ccccc3)cc2CO)cc1OC	-114.5	-1.2	-0.1	0.1	51.2*
Cc1cc(O)ccc1N/C=C(\C#N)c1nc2ccccc2o1	/	-0.1	-0.1	0.1	54.4*

From PubChem
